Where a name gives a salt, the structure may show the parent alone. The source made the active and inactive calls. The rule behind the calls is not given here.
Experiments:
[1] = AUC in non-fasted rat at 1 mg/kg, po administered through cassette dosing by LC/MS/MS analysis; type: ADME, organism-based; conditions: in vivo
Outline: (§1)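 Cassette dosing to non-fasted rats, either 0.1 mg/kg iv or 1 mg/kg po. Blood was sampled after dosing and spun to plasma. Plasma was deproteinized and centrifuged, and compound levels in the supernatant were measured by LC/MS/MS.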

[2] = Oral bioavailability in non-fasted rat at 1 mg/kg administered through cassette dosing by LC/MS/MS analysis; type: ADME, organism-based; conditions: in vivo; outline: as §1
[3] = Plasma clearance in non-fasted rat at 0.1 mg/kg, iv or 1 mg/kg, po administered through cassette dosing by LC/MS/MS analysis; type: ADME, organism-based; conditions: in vivo; outline: as §1
Rattus norvegicus [4] = test: Antihypertensive activity in human angiotensinogen and renin double transgenic rat model assessed as reduction in systolic blood pressure at 10 mg/kg, po after 24 hrs by tail-cuff method; type: functional, organism-based
Outline: (§2)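 Male hAOPEN-hREN double transgenic rats, 5 weeks old. Drugs were dissolved in 0.5% methylcellulose and given orally; vehicle-dosed rats served as controls. Systolic pressure was read by tail-cuff before dosing and at 5 and 24 h after dosing.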

Rattus norvegicus [5] = test: Antihypertensive activity in human angiotensinogen and renin double transgenic rat model assessed as reduction in systolic blood pressure at 3 mg/kg, po after 5 hrs by tail-cuff method; type: functional, organism-based; outline: as §2
Rattus norvegicus [6] = test: Antihypertensive activity in human angiotensinogen and renin double transgenic rat model assessed as reduction in systolic blood pressure at 10 mg/kg, po after 5 hrs by tail-cuff method; type: functional, organism-based; outline: as §2
[7] = Inhibition of pepsin (unknown origin); design: species or system Homo sapiens
Cathepsin D = Cathepsin D (Homo sapiens, UniProt P07339); test: Inhibition of cathepsin D (unknown origin)
Rattus norvegicus [8] = test: Antihypertensive activity in po dosed human angiotensinogen and renin double transgenic rat model assessed as reduction in systolic blood pressure after 5 to 24 hrs by tail-cuff method; type: functional, organism-based; outline: as §2
Renin [9] = biological target: T1, Renin (Homo sapiens, UniProt P00797); test: Inhibition of renin in human plasma by radioimmunoassay; type: cell-free
T1 sequence (P00797 whole entry): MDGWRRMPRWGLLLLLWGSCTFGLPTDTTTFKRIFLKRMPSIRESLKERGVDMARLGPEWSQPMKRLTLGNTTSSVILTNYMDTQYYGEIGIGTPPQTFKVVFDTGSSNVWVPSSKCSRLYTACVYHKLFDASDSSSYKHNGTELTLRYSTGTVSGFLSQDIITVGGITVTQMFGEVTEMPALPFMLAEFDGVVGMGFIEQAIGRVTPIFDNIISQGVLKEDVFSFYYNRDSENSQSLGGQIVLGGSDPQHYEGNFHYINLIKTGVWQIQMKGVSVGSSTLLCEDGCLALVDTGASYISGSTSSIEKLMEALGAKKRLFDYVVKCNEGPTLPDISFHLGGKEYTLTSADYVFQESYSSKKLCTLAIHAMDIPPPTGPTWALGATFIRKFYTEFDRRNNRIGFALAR

Renin [10] = biological target: T1, Renin; test: Inhibition of recombinant human preprorenin expressed in human 293F cells using angiotensinogen as substrate preincubated for 10 mins followed by substrate addition measured after 30 mins by ELISA
Rattus norvegicus [11] = test: Antihypertensive activity in human angiotensinogen and renin double transgenic rat model assessed as reduction in systolic blood pressure at 75 mg/kg, po after 24 hrs by tail-cuff method; type: functional, organism-based; outline: as §2
Rattus norvegicus [12] = test: Antihypertensive activity in human angiotensinogen and renin double transgenic rat model assessed as reduction in systolic blood pressure at 75 mg/kg, po after 5 hrs by tail-cuff method; type: functional, organism-based; outline: as §2

Cathepsin D, sequence (P07339 65-162 limits assumed): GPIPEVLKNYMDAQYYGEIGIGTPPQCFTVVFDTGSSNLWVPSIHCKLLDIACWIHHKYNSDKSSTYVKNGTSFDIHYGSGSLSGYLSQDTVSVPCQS
Cathepsin D, sequence (P07339 169-412 limits assumed): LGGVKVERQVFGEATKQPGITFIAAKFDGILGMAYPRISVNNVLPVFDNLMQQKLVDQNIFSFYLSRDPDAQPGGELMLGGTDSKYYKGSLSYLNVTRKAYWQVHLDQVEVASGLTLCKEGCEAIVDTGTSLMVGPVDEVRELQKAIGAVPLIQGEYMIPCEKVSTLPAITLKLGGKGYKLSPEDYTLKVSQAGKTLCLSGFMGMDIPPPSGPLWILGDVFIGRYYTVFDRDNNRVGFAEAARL

SMILES	IC50 (Renin [9])	IC50 (Renin [10])	other results
CCCCCCc1nc(C(C)(C)C)ncc1C(=O)N(CC(C)C)[C@@H]1CNC[C@H](C(=O)N2CCOCC2)C1	–	–	AUC [1]: 0.0209 µg·h/mL; F [2]: 5%; CL [3]: 2.407 L/h/kg
COCCCCn1c(C(=O)N(CC(C)C)[C@@H]2CNC[C@H](C(=O)N3CCOCC3)C2)nc2ccccc21 [IMARIKIREN HYDROCHLORIDE]	–	–	Activity (Rattus norvegicus [4]): Active; Activity (Rattus norvegicus [5]): Active; Activity (Rattus norvegicus [6]): Active; IC50 [7]: > 10000 nM; IC50 (Cathepsin D): > 10000 nM; Activity (Rattus norvegicus [8]): Dose-dependent effect
COC(=O)[C@@H]1CNC[C@H](N(CC(C)C)C(=O)c2cnc(C(C)(C)C)nc2NCc2ccco2)C1	> 10 nM	1.2 nM	–
CC(C)CN(C(=O)c1cnc(C(C)(C)C)nc1NCc1ccco1)[C@H]1CCCNC1	4.6 nM	0.58 nM	–
COC(=O)[C@@H]1CNC[C@@H](N(CC(C)C)C(=O)c2cnc(C(C)(C)C)nc2NCc2ccco2)C1 (relative stereo)	10 nM	3.3 nM	–
COCCCOc1cc(C[C@@H](C[C@H](N)[C@@H](O)C[C@H](C(=O)NCC(C)(C)C(N)=O)C(C)C)C(C)C)ccc1OC	–	–	Activity (Rattus norvegicus [11]): Active; Activity (Rattus norvegicus [12]): Active
COCCCNc1nc(C(C)(C)C)ncc1C(=O)N(CC(C)C)[C@@H]1CNC[C@H](C(=O)N2CCOCC2)C1	–	–	F [2]: < 1%; CL [3]: 5.539 L/h/kg
COC(=O)[C@H]1CNC[C@@H](N(CC(C)C)C(=O)c2cnc(C(C)(C)C)nc2NCc2ccco2)C1 (racemic)	1.4 nM	0.44 nM	–

More lines, main results first:

IC50 (Renin [9])	IC50 (Renin [10])	SMILES	other results
4.5 nM	1.4 nM	COCCCNc1nc(C(C)(C)C)ncc1C(=O)N(CC(C)C)[C@@H]1CNC[C@H](C(N)=O)C1	–
5.2 nM	2.6 nM	COCCCNc1nc(C(C)(C)C)ncc1C(=O)N(CC(C)C)[C@@H]1CNC[C@H](C(=O)OC)C1	–
0.35 nM	0.039 nM	COC(=O)[C@H]1CNC[C@@H](N(CC(C)C)C(=O)c2cnc(C(C)(C)C)nc2NCc2ccco2)C1	–

Reference: ChEMBL document CHEMBL3856290, “Discovery of TAK-272: A Novel, Potent, and Orally Active Renin Inhibitor” (ACS Med Chem Lett, 2016)
